dFosB activator = activators of delta FosB homodimer, primary screen, biochemical, fluorescence polarization, TAMRA-CDK5 oligo, single point. Protein FosB (Mus musculus), P13346. AID 493131, 2011. hit rate 0.99% among 340,000. activation, % at 25 µM. purified delta FosB; percent of positive-control signal above neutral wells;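 active = mean activation above about 17%, with every replicate also reaching it, limit read from the data, passing the limit was not always enough; inconclusive = only one of the two conditions met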
Target sequence (P13346 whole entry, looked up): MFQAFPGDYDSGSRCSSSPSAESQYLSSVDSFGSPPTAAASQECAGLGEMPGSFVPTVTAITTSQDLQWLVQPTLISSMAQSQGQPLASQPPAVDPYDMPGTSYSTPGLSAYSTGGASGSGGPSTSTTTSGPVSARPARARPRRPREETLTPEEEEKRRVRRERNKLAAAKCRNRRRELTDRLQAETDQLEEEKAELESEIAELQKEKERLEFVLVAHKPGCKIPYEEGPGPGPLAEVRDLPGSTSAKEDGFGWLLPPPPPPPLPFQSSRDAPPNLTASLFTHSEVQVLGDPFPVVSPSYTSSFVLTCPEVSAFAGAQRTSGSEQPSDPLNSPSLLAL
Ecoli rRNA inh = reduced GFP signal of wild-type E. coli, primary screen, bacterial rRNA inhibitor project, GFP/RFP fluorescence, OD600, single point; AID 720706, 2013; hit rate 1.6% among 350,000; GFP signal change (wild-type ribosome), % (no concentration beside the values); E. coli WT GFP vs humanized-ribosome RFP mutants, 24 h; active compounds read low; DMSO median 0, no signal -100;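 active = significant combined selectivity score with lowered wild-type GFP, culture density cut under 30%, mutant RFP and density less affected; inactive = any of these conditions unmet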
Xi reactivation = activators of inactive X chromosome reactivation, primary screen, imaging, XiGFP fibroblasts, GFP high-content imaging, set 2; XiGFP mouse fibroblasts, % GFP-positive cells imaging, 3 d; cells co-treated with 5-aza-dC sensitizer; scaled so ellipticine positive control = 100%; activation, % at 7.58 µM; hit rate 0.055% among 360,000;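 active = mean normalized replicate activation at least 10% and every replicate at or above 10%; inconclusive = only one of the two criteria met; inactive = mean below 10% and not all replicates reach 10%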;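 note: 0% = median of on-plate neutral control wells and 100% = ellipticine 6 µM median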
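Material: SV40-immortalized XiGFP fibroblast cells, line 68-5-11 | Buffer or medium: DMEM containing 5-aza-dC | Dosing: One concentration, pinned | Times: 3 d treatment, 15 min room-temperature fixation | Controls: Ellipticine 6 µM positive control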
SR-BI DiI inh = inhibitors of SR-BI mediated HDL lipid uptake, primary screen, ldlA[mSR-BI] cells, fluorescence, single point; Scavenger receptor class B member 1 (Mus musculus), Q61009; ldlA[mSR-BI] CHO cells, DiI-HDL uptake fluorescence, 3 h; inhibition, % at 12.5 µM; hit rate 0.96% among 320,000;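 active = mean replicate inhibition of at least 70% and a set share of replicates each scoring 70 or more; inconclusive = meets just one of the two criteria; inactive = fails both criteria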;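 note: 0% = median of neutral control wells and 100% = median of positive control wells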
SR-BI uptake up = activators of SR-BI mediated DiI-HDL uptake, primary screen, ldlA[mSR-BI] CHO cells, DiI fluorescence; hit rate 0.096% among 320,000; 3 h; 100 = double the neutral-control signal; activation, % at 12.5 µM; AID 504775, 2011;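 active = mean replicate activation of at least 60% and every replicate at or above 60%; inconclusive = mean or all-replicate condition met, but not both; inactive = mean below 60% and not all replicates reaching 60%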;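 note: 0% = median plate neutral-control signal and 100% = twice that signal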
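Material: SR-BI-overexpressing, LDLR-lacking CHO cells | Dosing: Single compound concentration, delivered by pin transfer | Probe or stimulus: Labelled HDL, 10 µg/mL | Signal: Bottom-read cell fluorescence after medium removal, ex 550/em 595 nm | Schedule: 3 h, 37 °C | Evaluation: HDL uptake via cellular fluorescence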
PvdQ inh = P. aeruginosa PvdQ acylase inhibitors, primary screen, biochemical, fluorescence, plate reader and imaging, single point | inhibition, % at 10 µM | AID 488965, 2010 | purified PvdQ acylase | hit rate 0.063% among 340,000 | PvdQ acylase [Pseudomonas aeruginosa LESB58]; in the data active = inhibition above about 30%, passing the limit was not always enough; inconclusive = no clear call, values can overlap the other calls;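 note: 0% = vehicle neutral wells and 100% = reference inhibitor wells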
Starred values were filed as active, the others as inactive; ? = inconclusive; . = not tested or not shown. A selection: hits, their analogues and other compounds. The true share with any hit is near 2.6%.

SMILES | dFosB activator | Ecoli rRNA inh | Xi reactivation | SR-BI DiI inh | SR-BI uptake up | PvdQ inh
CN(C)c1ccc(C=c2c3ccccc3n3c2c2c([n+]3C)CCCC2)cc1 | 86* | -76 | 0 | 40 | -40 | 14
COc1cc(OC)c(NC(=O)c2cc3ccccc3cc2O)cc1Cl | -7 | -39 | 0 | 94* | -94 | 9
COc1cc(/C=N/NC(=O)c2cc3ccccc3cc2O)ccc1OCCN1CCCCC1 | 79* | . | 0 | 77* | -77 | 3
COc1ccc(CN(C)C(=O)C23CC4CC(CC(Cl)(C4)C2)C3)c(OC)c1OC | -7 | -29* | 0 | . | . | -12
Cn1cccc1-c1cc(C(=O)N/N=C/c2ccccc2Cl)[nH]n1 | -9 | -22* | 0 | 62 | -62 | -1
CCNC(=O)Nc1ccc2c(c1)C(=O)N(C)[C@H]1CC[C@@H](CC(=O)NCc3ccc(F)cc3)O[C@@H]1CO2 | . | 4 | 0 | . | . | .
CO[C@H]1CN(C)C(=O)c2ccc(NC(=O)c3cccc(F)c3)cc2OC[C@H](C)N(C(C)=O)C[C@@H]1C | . | -3 | 0 | . | . | .
COc1ccc(-c2cn(-c3ccc(Cl)cc3)c3[n+]2CCCCC3)cc1 | -6 | -35* | 0 | 0 | 0 | -13
CCOc1ccc(C(=O)OCC(=O)Nc2cccc(S(=O)(=O)N3CCCC3)c2)cc1 | -11 | 5 | 0 | 5 | -5 | 0
CCN(C(=O)COC(=O)c1cc(-c2ccccc2)nn1-c1ccccc1)C1CCS(=O)(=O)C1 (configuration not stated) | 0 | -31* | 0 | 5 | -5 | -8
CCC(/C=C1\Oc2ccc(OC)cc2N1C)=C\c1sc2ccccc2[n+]1CCCS(=O)(=O)[O-] | 26* | 10 | 0 | -13 | 13 | -13
O=[N+]([O-])c1cccc(NC(=S)N2CCc3ccccc3C2)c1 | -2 | -31* | 0 | 49 | -49 | -6
CCCCn1c(N)c(-c2nc3ccccc3s2)c2c([N+](=O)[O-])nn(CC)c(=O)c21 | 0 | . | . | 67 | -67 | 2
O=C(C[n+]1cc(-c2ccc(Cl)cc2)n2c1CCCCC2)c1ccccc1 | -9 | -51* | 0 | 0 | 0 | -14
Cc1ccc(NC(=O)CCc2c(C)nn(-c3ccc(N4CCCCC4)nn3)c2C)cc1 | -5 | -25* | 0 | 44 | -44 | -17
O=C(/C=C/c1ccc(S(=O)(=O)NCc2ccco2)cc1)NCc1ccccc1Cl | -10 | -27* | 0 | 39 | -39 | 4
CC(C)C#Cc1ccc([C@@H]2[C@@H](C#N)N(C(=O)c3cccc(F)c3)[C@H]2CO)cc1 | . | -13 | 0 | . | . | .
CCO[C@H]1OC(C(=O)NCc2nc3ccccc3[nH]2)=C[C@@H](c2cn(C(C)=O)c3ccccc23)[C@@H]1CCCO | 1 | . | 0 | 13 | -13 | 0
CNC(=O)c1c(NC(=O)c2ccco2)sc2c1CCC2 | -7 | -27 | 0 | 46 | -46 | 7
Fc1ccc(NC(=S)N2CCN(c3ccccn3)CC2)cc1Cl | 6 | -22* | 0 | 0 | 0 | -6
CSc1nc(C(=O)N2CCCC(C(=O)c3ccc(Cl)cc3)C2)cs1 (configuration not stated) | -7 | -31* | 0 | . | . | -3
COc1ccc(C2C3C(=O)N(Cc4ccccc4)C(=O)C3ON2c2ccccc2)c(OC)c1OC (configuration not stated) | -12 | . | . | -3 | 3 | -2
CCOc1ccc2nc(NC(=O)C3(C)CC3(Br)Br)sc2c1 (configuration not stated) | -3 | -42* | 0 | 16 | -16 | -11
CCCNC(=O)C1(C)CCN(C(=O)c2cc(C(C)(C)C)nn2C)C1 (configuration not stated) | . | 16 | 0 | . | . | .
O=C(C[C@H]1CC[C@H]2[C@@H](COC[C@H](O)CN2C(=O)Nc2ccc(Cl)cc2)O1)NC1Cc2ccccc2C1 | . | -57 | 0 | . | . | .
SMILES | dFosB activator | Ecoli rRNA inh | Xi reactivation | SR-BI DiI inh | SR-BI uptake up | PvdQ inh
CCC[C@H](CN[C@@H](CNC)[C@H](C)CC)NCCc1cc(C(F)(F)F)cc(C(F)(F)F)c1 | 14 | -58 | 0 | -36 | 36 | -1
COc1cc(CC(=O)OCn2nnc3ccccc3c2=O)cc(OC)c1OC | 2 | 11 | 0 | -27 | 27 | 11
C/C(N)=C(/C#N)C(=O)COC(=O)CCC1CCCC1 | 4 | . | . | -24 | 24 | -10
COC(=O)C1=C(C(=O)OC)[C@@H]2Nc3ccccc3[C@@]23C[C@@H](C(=O)OC)N(C(=O)NC2CCCCC2)C3=N1 | . | 11 | 0 | . | . | .
Nc1ccc(C(=O)n2c3ccccc3c3ccccc32)cc1 | 6 | . | . | 91* | -91 | -12
CN(C)c1ccc(N=Nc2nc3ccccc3n2C)cc1 | 21* | 16 | 1 | . | . | -4
CCCCc1c(O)nc(SCC(=O)c2ccccc2)n(-c2ccccc2C)c1=O | -3 | -32* | 1 | 6 | -6 | 12
COc1cc(/C=C/C(=O)OCC(=O)NCCCc2ccccc2)cc(OC)c1OC | -10 | -18* | 0 | 5 | -5 | -8
Cc1nc(C(=O)Nc2ccc(Cl)cc2)sc1C1(C)CC(c2cccc([N+](=O)[O-])c2)=NO1 (configuration not stated) | 0 | 13 | 0 | 77* | -77 | -1
COCc1[nH]nc2c1C(c1ccc(Br)cc1)N(Cc1ccccc1)C2=O (configuration not stated) | . | -20 | 0 | . | . | .
C#CCn1ccc(O)c(Cc2c(F)cccc2Cl)c1=O | -6 | 2 | 0 | -36 | 36 | -10
CCOc1ccc(CCNC(=O)CCCn2c(=O)c3cccn3c3cccnc32)cc1OCC | -2 | 3 | 0 | 76* | -76 | -1
CN(C(=O)COC(=O)c1cccc(S(=O)(=O)N2CCCCCC2)c1)c1ccccc1 | . | -5 | 0 | . | . | .
Cc1cccc2sc(N(CCN(C)C)C(=O)c3cc(Cl)sc3Cl)nc12 | -2 | . | 0 | 12 | -12 | -16
Cc1cccc(CNc2ncnc3ccc(-c4cccnc4)cc23)c1 | -14 | -41 | 0 | 0 | 0 | -8
C=CCn1c(-c2cccc(OC)c2OC)n[nH]c1=S | 1 | 22 | 0 | -2 | 2 | -13
Cc1ccn2c(Nc3ccc4c(c3)OCO4)c(-c3ccccn3)nc2c1 | 21* | 25 | 0 | -17 | 17 | -8

From PubChem
